The source made the active and inactive calls. The calls are words filed in the database; no cut-off is given here.
What was measured:
[1] = molecular target: T1, cGMP-inhibited 3',5'-cyclic phosphodiesterase 3A (Homo sapiens, UniProt Q14432); test: Inhibition of human recombinant PDE3A assessed as inhibition of [3H]cAMP hydrolysis by scintillation proximity assay
How it was run: (§1)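 Scintillation proximity assay on recombinant human PDEs 1–11, with [³H]cAMP as substrate and hydrolysis of cAMP to AMP as read-out. Ki values are means of two experiments.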

[2] = molecular target: cAMP and cAMP-inhibited cGMP 3',5'-cyclic phosphodiesterase 10A (Homo sapiens, UniProt Q9Y233); test: Inhibition of human recombinant PDE10A assessed as inhibition of [3H]cAMP hydrolysis by scintillation proximity assay; how it was run: as §1
[3] = molecular target: T2, High affinity 3',5'-cyclic-AMP phosphodiesterase 7A (Homo sapiens, UniProt Q13946); test: Inhibition of human recombinant PDE7A1 assessed as inhibition of [3H]cAMP hydrolysis by scintillation proximity assay; how it was run: as §1
Phosphodiesterase 1 = Phosphodiesterase 1 (Homo sapiens, UniProt P54750+Q01064+Q14123); test: Inhibition of human recombinant PDE1 assessed as inhibition of [3H]cAMP hydrolysis by scintillation proximity assay; assay type: protein assay; how it was run: as §1
Phosphodiesterase 8 = Phosphodiesterase 8 (Homo sapiens, UniProt O95263+O60658); test: Inhibition of human recombinant PDE8 assessed as inhibition of [3H]cAMP hydrolysis by scintillation proximity assay; assay type: protein assay; how it was run: as §1
hERG (KCNH2) = hERG (KCNH2) (Homo sapiens, UniProt Q12809); test: Inhibition of human ERG at 10 uM
How it was run: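 hERG inhibition was measured on the IonWorks platform at 10 µM.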

[4] = molecular target: cGMP-dependent 3',5'-cyclic phosphodiesterase (Homo sapiens, UniProt O00408); test: Inhibition of human recombinant PDE2 assessed as inhibition of [3H]cAMP hydrolysis by scintillation proximity assay; how it was run: as §1
[5] = Solubility of the compound in 2% DMSO at pH 7.4; assay type: physicochemical
[6] = molecular target: Dual 3',5'-cyclic-AMP and -GMP phosphodiesterase 11A (Homo sapiens, UniProt Q9HCR9); test: Inhibition of human recombinant PDE11 assessed as inhibition of [3H]cAMP hydrolysis by scintillation proximity assay; how it was run: as §1
[7] = Clearance in monkey hepatocytes assessed per 10^6 cells; assay type: ADME, cell-based, Macaca mulatta, Hepatocyte; conditions: rhesus monkey, read-out: CLH
[8] = Clearance in human hepatocytes assessed per 10^6 cells; assay type: ADME, cell-based, Hepatocyte; conditions: read-out: CLH
[9] = molecular target: High affinity cGMP-specific 3',5'-cyclic phosphodiesterase 9A (Homo sapiens, UniProt O76083); test: Inhibition of human recombinant PDE9 assessed as inhibition of [3H]cAMP hydrolysis by scintillation proximity assay; how it was run: as §1
[10] = Dissociation constant, pKa of the compound; assay type: physicochemical
Phosphodiesterase 6 = test: Inhibition of human recombinant PDE6 assessed as inhibition of [3H]cAMP hydrolysis by scintillation proximity assay; assay type: protein assay; how it was run: as §1
[11] = Clearance in rat hepatocytes assessed per 10^6 cells; assay type: ADME, cell-based, Hepatocyte; conditions: read-out: CLH
[12] = molecular target: cGMP-specific 3',5'-cyclic phosphodiesterase (Homo sapiens, UniProt O76074); test: Inhibition of human recombinant PDE5 assessed as inhibition of [3H]cAMP hydrolysis by scintillation proximity assay; how it was run: as §1
Phosphodiesterase 4 = Phosphodiesterase 4 (Homo sapiens, UniProt P27815+Q08499+Q07343+Q08493); test: Inhibition of human recombinant PDE4 assessed as inhibition of [3H]cAMP hydrolysis by scintillation proximity assay; assay type: protein assay; how it was run: as §1
[13] = Efflux ratio in human Caco2 cells; assay type: ADME, cell-based; conditions: Caco-2
[14] = molecular target: T2, High affinity 3',5'-cyclic-AMP phosphodiesterase 7A; test: Inhibition of human recombinant PDE7A1 assessed as inhibition of [3H]cAMP hydrolysis at 3 uM by scintillation proximity assay
How it was run: (§2)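 Recombinant human PDE3A or PDE7A1 was tested at a single 3 µM level in the scintillation proximity assay, with [³H]cAMP as substrate and cAMP-to-AMP hydrolysis as read-out. Results are expressed as % inhibition.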

Rattus norvegicus [15] = test: Antipsychotic activity in CD rat assessed as inhibition of MK801-induced hyperactivity at 3 mg/kg, po; assay type: functional, organism-based; set-up: dose 3 mg/kg
How it was run: (§3)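 Male CD rats were habituated to locomotor activity chambers 24 h before testing. On test day, MK-801 (0.3 mg/kg, sc) was co-administered with the PDE10 inhibitor (po) and the rats were placed in the apparatus. Inhibition is the activity of the inhibitor+MK-801 group as a percent of the vehicle+MK-801 group.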

[16] = Toxicity in Cebus monkey assessed as akathisia at 3 to 6 mg/kg, po; assay type: organism-based; set-up: dose 3-6 mg/kg, route oral; conditions: in vivo
[17] = Toxicity in Cebus monkey assessed as extrapyramidal symptoms at 3 to 6 mg/kg, po; assay type: organism-based; set-up: dose 3-6 mg/kg, route oral; conditions: in vivo
[18] = molecular target: T1, cGMP-inhibited 3',5'-cyclic phosphodiesterase 3A; test: Inhibition of human recombinant PDE3A assessed as inhibition of [3H]cAMP hydrolysis at 3 uM by scintillation proximity assay; how it was run: as §2
[19] = Drug uptake in CD rat brain at 30 mg/kg, po after 1 hr; assay type: ADME, organism-based; set-up: dose 30 mg/kg, route oral
Rattus norvegicus [20] = test: Antipsychotic activity in CD rat assessed as inhibition of MK801-induced hyperactivity at 30 mg/kg, po; assay type: functional, organism-based; set-up: dose 30 mg/kg; how it was run: as §3

Dual 3',5'-cyclic-AMP and -GMP phosphodiesterase 11A, sequence (Q9HCR9 whole entry): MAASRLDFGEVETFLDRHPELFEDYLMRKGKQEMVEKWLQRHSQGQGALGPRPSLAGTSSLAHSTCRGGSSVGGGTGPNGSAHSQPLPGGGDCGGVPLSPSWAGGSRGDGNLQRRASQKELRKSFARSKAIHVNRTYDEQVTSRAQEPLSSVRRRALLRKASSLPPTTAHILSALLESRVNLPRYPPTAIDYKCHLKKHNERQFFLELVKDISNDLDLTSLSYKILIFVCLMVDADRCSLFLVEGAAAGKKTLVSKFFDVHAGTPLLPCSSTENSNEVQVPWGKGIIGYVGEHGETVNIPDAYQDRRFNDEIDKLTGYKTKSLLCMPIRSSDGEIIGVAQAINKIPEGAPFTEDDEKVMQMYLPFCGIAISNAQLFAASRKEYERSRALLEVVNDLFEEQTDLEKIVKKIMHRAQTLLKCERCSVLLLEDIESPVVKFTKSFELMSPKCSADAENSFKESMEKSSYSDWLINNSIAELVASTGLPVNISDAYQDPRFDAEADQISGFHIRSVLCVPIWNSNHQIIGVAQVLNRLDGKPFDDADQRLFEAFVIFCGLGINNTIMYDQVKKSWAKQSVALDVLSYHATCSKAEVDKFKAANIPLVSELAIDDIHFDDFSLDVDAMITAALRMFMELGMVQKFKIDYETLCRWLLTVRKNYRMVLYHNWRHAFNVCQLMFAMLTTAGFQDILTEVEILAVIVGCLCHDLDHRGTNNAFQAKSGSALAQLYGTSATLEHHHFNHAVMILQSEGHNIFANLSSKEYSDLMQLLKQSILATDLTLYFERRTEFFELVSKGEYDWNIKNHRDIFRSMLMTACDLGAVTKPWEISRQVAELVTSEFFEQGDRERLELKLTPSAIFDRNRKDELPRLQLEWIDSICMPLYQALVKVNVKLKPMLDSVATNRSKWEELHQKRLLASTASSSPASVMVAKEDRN
T2 sequence (Q13946 whole entry): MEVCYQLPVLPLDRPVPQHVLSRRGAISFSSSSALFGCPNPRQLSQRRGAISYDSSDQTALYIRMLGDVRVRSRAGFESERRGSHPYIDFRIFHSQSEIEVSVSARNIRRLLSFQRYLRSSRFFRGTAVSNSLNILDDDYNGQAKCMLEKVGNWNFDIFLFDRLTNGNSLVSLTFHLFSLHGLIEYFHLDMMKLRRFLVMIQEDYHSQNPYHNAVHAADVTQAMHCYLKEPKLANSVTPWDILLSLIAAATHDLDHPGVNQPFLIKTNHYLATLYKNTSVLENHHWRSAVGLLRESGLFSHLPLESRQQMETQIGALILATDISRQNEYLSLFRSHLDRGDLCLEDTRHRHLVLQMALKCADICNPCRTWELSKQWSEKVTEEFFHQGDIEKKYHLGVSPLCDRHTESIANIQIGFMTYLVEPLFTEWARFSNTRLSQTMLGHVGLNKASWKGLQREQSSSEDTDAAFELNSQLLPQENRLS
T1 sequence (Q14432 whole entry): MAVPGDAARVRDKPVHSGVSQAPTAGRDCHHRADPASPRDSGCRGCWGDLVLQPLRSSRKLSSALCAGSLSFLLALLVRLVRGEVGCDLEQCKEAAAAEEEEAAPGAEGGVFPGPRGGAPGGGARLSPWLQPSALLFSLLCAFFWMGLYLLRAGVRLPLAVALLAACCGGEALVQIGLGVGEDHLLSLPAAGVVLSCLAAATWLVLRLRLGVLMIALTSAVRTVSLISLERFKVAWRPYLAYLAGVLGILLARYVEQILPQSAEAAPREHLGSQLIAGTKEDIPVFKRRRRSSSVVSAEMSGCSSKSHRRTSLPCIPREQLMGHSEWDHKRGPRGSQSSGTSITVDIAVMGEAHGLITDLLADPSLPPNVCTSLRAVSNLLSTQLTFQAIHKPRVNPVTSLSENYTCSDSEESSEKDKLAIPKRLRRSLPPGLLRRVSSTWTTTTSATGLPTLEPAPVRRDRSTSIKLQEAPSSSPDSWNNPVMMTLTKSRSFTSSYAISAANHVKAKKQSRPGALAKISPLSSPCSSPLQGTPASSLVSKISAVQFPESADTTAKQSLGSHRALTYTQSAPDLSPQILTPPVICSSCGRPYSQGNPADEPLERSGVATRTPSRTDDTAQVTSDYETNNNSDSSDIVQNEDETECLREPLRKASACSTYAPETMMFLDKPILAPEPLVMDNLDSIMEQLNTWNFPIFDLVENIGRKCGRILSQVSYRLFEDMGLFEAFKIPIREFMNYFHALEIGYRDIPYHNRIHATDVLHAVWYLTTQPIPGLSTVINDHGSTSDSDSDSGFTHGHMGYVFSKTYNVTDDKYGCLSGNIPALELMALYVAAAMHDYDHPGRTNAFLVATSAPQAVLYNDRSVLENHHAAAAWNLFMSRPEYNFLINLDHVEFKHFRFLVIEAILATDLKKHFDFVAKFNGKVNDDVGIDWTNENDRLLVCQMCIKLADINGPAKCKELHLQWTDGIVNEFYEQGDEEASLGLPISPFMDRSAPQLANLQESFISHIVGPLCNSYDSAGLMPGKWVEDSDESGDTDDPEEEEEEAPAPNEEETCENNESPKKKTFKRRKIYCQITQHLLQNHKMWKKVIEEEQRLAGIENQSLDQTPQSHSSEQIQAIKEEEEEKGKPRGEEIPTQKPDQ
hERG (KCNH2), sequence (Q12809 whole entry): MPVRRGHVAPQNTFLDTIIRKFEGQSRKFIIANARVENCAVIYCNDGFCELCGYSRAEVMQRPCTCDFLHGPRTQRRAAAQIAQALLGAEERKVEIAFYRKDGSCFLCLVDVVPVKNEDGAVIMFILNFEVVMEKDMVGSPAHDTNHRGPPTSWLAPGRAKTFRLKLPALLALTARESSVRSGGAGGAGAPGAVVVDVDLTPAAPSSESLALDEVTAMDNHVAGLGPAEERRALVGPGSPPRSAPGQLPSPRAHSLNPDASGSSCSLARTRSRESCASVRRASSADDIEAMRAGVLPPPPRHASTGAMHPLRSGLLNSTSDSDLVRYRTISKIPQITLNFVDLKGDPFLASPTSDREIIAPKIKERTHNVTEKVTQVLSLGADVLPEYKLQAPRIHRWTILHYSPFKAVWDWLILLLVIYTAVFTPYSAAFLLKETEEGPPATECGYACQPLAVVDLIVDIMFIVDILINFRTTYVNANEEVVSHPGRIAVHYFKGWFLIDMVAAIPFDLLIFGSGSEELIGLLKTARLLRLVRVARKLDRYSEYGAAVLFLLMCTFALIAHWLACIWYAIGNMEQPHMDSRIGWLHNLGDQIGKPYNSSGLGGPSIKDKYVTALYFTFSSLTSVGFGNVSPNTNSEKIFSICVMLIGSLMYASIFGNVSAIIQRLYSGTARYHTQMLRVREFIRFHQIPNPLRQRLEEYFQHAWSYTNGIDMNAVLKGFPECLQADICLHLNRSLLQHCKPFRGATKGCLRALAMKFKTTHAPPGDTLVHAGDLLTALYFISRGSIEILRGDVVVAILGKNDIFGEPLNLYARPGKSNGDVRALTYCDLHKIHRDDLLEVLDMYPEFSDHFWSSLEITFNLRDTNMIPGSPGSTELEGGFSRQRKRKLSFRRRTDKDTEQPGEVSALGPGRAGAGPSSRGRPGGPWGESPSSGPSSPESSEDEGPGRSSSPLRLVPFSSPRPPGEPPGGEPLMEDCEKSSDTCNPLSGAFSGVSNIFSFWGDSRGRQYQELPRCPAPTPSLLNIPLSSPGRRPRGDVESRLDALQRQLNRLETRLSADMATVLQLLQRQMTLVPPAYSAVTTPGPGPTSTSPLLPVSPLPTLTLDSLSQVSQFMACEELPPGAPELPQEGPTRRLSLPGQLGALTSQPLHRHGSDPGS
cGMP-dependent 3',5'-cyclic phosphodiesterase, sequence (O00408 whole entry): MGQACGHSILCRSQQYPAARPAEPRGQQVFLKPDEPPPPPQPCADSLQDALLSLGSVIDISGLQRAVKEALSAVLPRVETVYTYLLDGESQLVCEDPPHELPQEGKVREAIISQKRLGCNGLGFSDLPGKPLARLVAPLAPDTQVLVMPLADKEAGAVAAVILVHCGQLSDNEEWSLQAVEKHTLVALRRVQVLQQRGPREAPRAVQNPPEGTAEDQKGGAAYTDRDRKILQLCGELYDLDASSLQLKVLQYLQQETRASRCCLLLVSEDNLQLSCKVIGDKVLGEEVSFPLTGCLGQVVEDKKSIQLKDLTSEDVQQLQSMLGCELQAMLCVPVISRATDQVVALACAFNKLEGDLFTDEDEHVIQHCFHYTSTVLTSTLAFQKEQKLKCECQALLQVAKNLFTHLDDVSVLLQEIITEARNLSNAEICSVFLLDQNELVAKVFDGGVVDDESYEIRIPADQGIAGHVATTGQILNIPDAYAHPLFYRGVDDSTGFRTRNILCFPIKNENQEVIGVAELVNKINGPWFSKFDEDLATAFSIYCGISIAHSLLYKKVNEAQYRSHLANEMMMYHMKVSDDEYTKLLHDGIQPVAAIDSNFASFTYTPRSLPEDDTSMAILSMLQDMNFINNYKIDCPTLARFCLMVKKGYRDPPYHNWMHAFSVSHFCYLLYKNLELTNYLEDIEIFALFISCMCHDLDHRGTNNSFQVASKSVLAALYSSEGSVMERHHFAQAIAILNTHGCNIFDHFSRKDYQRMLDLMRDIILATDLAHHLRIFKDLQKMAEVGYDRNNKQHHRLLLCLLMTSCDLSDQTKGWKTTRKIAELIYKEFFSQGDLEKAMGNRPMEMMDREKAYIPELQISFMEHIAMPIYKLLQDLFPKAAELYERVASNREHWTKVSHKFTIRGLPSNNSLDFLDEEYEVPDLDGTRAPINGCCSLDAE

SMILES | Ki [1] [nM] | Ki [2] [nM] | Ki [3] [nM] | hepatocyte CLint [7] [µL/min/1e6 cells] | hepatocyte CLint [8] [µL/min/1e6 cells] | hepatocyte CLint [11] [µL/min/1e6 cells] | other results
COc1cc2c(cc1OC)-c1c(-c3cnc(CN4CCCOCC4)s3)ncn1CC2 | 224 | 3.8 | 3770 |  |  |  | 
COc1cc2c(cc1OC)-c1c(-c3cnc(CN4CCOCC4)s3)ncn1CC2 | 148 | 6.6 | 4600 |  |  |  | 
COc1ccc(-c2ncn3c2-c2cc(OC)c(OC)cc2CC3)cc1 |  | 114 |  |  |  |  | 
COc1cc2c(cc1OC)-c1c(-c3cnc(C(=O)N(C)C(C)(C)C)s3)ncn1CC2 | 149 | 8.7 | 243 | 59 | 66 | 49 | Ki (Phosphodiesterase 1): > 2000 nM; Ki (Phosphodiesterase 8): > 2000 nM; inhibition at 10 µM (hERG (KCNH2)): 40%; Ki [4]: > 2000 nM; solubility [5]: > 200 µM; Ki [6]: > 2000 nM; Ki [9]: > 2000 nM; pKa [10]: 4; Ki (Phosphodiesterase 6): > 2000 nM; Ki [12]: > 2000 nM; Ki (Phosphodiesterase 4): > 2000 nM
COc1cc2c(cc1OC)-c1c(C3CCCCC3)ncn1CC2 |  | 199 |  |  |  |  | 
COc1cc2c(cc1OC)-c1c(-c3cocn3)ncn1CC2 |  | 508 |  |  |  |  | 
COc1cc2c(cc1OC)-c1c(-c3cncn3C)ncn1CC2 |  | 264 |  |  |  |  | 
COc1cc2c(cc1OC)-c1c(-c3ccc(Cl)cc3)ncn1CC2 |  | 183 |  |  |  |  | 
CCOc1cccc(-c2ncn3c2-c2cc(OC)c(OC)cc2CC3)c1 | 277 | 8 | 3760 | 66 | > 14 | 61 | 
COc1cc2c(cc1OC)-c1c(-c3cnc(C(=O)NC4CCOCC4)s3)ncn1CC2 | 828 | 4.3 | 550 | 22.7 | 1.4 | 5.7 | 
COc1cc2c(cc1OC)-c1c(-c3ccccc3Cl)ncn1CC2 |  | 628 |  |  |  |  | 
COc1cc2c(cc1OC)-c1c(-c3cnc(C)s3)ncn1CC2 |  | 186 |  |  |  |  | 
COc1cc2c(cc1OC)-c1c(-c3cnc(C(=O)N4CCCOCC4)s3)ncn1CC2 | 24 | 1.5 | 269 |  |  |  | 
COc1cc2c(cc1OC)-c1c(-c3cnc(N4CCOCC4)s3)ncn1CC2 | 177 | 26 | 2470 |  |  |  | 
COc1cc2c(cc1OC)-c1c(-c3cnc(CO)s3)ncn1CC2 | 540 | 26 | 4600 |  |  |  | 
COc1cc2c(cc1OC)-c1c(-c3cccnc3)ncn1CC2 | 449 | 29 |  | 38.7 | 1.7 | 11.8 | Ki (Phosphodiesterase 1): > 4274 nM; Ki (Phosphodiesterase 8): > 4274 nM; inhibition at 10 µM (hERG (KCNH2)): 24%; Ki [4]: > 4270 nM; solubility [5]: > 200 µM; efflux ratio [13]: 1.4; Ki [6]: > 4270 nM; inhibition [14]: 45%; Ki [9]: > 4270 nM; pKa [10]: 3.5; Activity (Rattus norvegicus [15]): Active; Activity [16]: Non-toxic; Activity [17]: Non-toxic; Ki (Phosphodiesterase 6): > 4274 nM; Ki [12]: > 4270 nM; Ki (Phosphodiesterase 4): > 4274 nM
COc1cccc(-c2ncn3c2-c2cc(OC)c(OC)cc2CC3)c1 | 136 | 30 | 5540 | 66 | > 14 | 61 | 

SMILES | Ki [1] [nM] | Ki [2] [nM] | Ki [3] [nM] | hepatocyte CLint [7] [µL/min/1e6 cells] | hepatocyte CLint [8] [µL/min/1e6 cells] | hepatocyte CLint [11] [µL/min/1e6 cells] | other results
COc1cc2c(cc1OC)-c1c(-c3cccnc3)nc(C)n1CC2 | 727 | 25 | 5980 | 26.6 | 0.4 | 3.6 | Ki (Phosphodiesterase 1): > 7950 nM; Ki (Phosphodiesterase 8): > 7950 nM; inhibition at 10 µM (hERG (KCNH2)): 29%; Ki [4]: > 7950 nM; solubility [5]: > 200 µM; Ki [6]: > 7950 nM; Ki [9]: > 7950 nM; pKa [10]: 4; Ki (Phosphodiesterase 6): > 7950 nM; Ki [12]: > 7950 nM; Ki (Phosphodiesterase 4): > 7950 nM
COc1cc2c(cc1OC)-c1c(-c3cnco3)ncn1CC2 | 1740 | 31 | 11100 | 67 | 25 |  | 
COc1cc2c(cc1OC)-c1c(-c3cccc(N4CCOCC4)c3)ncn1CC2 | 1470 | 6.4 | 7500 | 66 | > 14 | 61 | 
COc1cc2c(cc1OC)-c1c(-c3cccc(Br)c3)ncn1CC2 | 1280 | 32 | 10100 | 66 | > 14 | 61 | 
COc1cc2c(cc1OC)-c1c(-c3cscn3)ncn1CC2 |  | 861 |  |  |  |  | 
COc1cc2c(cc1OC)-c1c(-c3cnc(C(=O)N4CCOCC4)s3)ncn1CC2 | 99 | 10 | 613 |  |  |  | 
COc1cc2c(cc1OC)-c1c(-c3ccccn3)ncn1CC2 |  | 240 |  |  |  |  | 
COc1cc2c(cc1OC)-c1c(-c3ccccc3)ncn1CC2 |  | 121 |  |  |  |  | 
COc1cc2c(cc1OC)-c1c(-c3ccccc3OC)ncn1CC2 |  | 212 |  |  |  |  | 
COc1cc2c(cc1OC)-c1c(-c3cncs3)nc(C)n1CC2 | 968 | 20 | 6120 | 65.5 | 7.5 | 9.2 | Ki (Phosphodiesterase 1): > 7100 nM; Ki (Phosphodiesterase 8): > 7100 nM; inhibition at 10 µM (hERG (KCNH2)): 10%; Ki [4]: > 7100 nM; solubility [5]: > 150 µM; Ki [6]: > 7100 nM; Ki [9]: > 7100 nM; pKa [10]: 5; Ki (Phosphodiesterase 6): > 7100 nM; Ki [12]: > 7100 nM; Ki (Phosphodiesterase 4): > 7100 nM
COc1cc2c(cc1OC)-c1c(-c3cccc(Cl)c3)ncn1CC2 | 954 | 33 | 6930 | 66 | > 14 | 61 | 
COc1cc2c(cc1OC)-c1c(-c3cccnc3)ncn1C(C)C2 (stereo unspecified) |  | 12 |  |  |  |  | inhibition [18]: 97%
COc1cc2c(cc1OC)-c1c(-c3ccncc3)ncn1CC2 |  | 101 |  |  |  |  | 
COc1cc2c(cc1OC)-c1c(-c3cncnc3)ncn1CC2 |  | 40 |  |  |  |  | inhibition [14]: 13%; inhibition [18]: 14%
COc1cc2c(cc1OC)-c1c(-c3cncs3)ncn1CC2 | 555 |  | 3700 |  |  |  | Ki (Phosphodiesterase 1): > 2000 nM; concentration at 1 h [19]: 350 ng/g; Ki (Phosphodiesterase 8): > 2000 nM; inhibition at 10 µM (hERG (KCNH2)): 26%; Ki [4]: > 2000 nM; solubility [5]: > 200 µM; Activity (Rattus norvegicus [20]): Active; Ki [6]: > 2000 nM; Ki [9]: > 2000 nM; pKa [10]: 4.3; Ki (Phosphodiesterase 6): > 2000 nM; Ki [12]: > 2000 nM; Ki (Phosphodiesterase 4): > 2000 nM
COc1cc2c(cc1OC)-c1c(-c3cnc(C(=O)NCc4ccccc4)s3)ncn1CC2 | > 100000 | 40 | 507 |  |  |  | 

Reference: ChEMBL document CHEMBL2016496, “The SAR development of dihydroimidazoisoquinoline derivatives as phosphodiesterase 10A inhibitors for the treatment of schizophrenia” (Bioorg Med Chem Lett, 2012)
